We go through 3 molecules from ChEMBL document CHEMBL1137654, “Activity of an antimicrobial peptide mimetic against planktonic and biofilm cultures of oral pathogens” (2007).

What is called MFC is the lowest tested concentration that kills the fungus rather than only halting it.

Converted amounts (≈) assume the structure as drawn. The source made the active and inactive calls. The calls are words filed in the database; no cut-off is given here.

In experiment [1] the test system is Streptococcus mutans. Description: Antibacterial activity against Streptococcus mutans ATCC 33402 biofilms assessed as log reduction of viable bacteria at 500 ug/ml. The experiment is classed as functional, organism-based. The essentials: (§1)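 1 × 10⁵ CFU grown 2 days in BHI + 1% sucrose, then compound added for 24 h. Biofilms washed with PBS, disrupted by sonication (30 s) in 2 ml PBS, serially diluted and plated on mitis agar for viable counts.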

In a further experiment the test system is Pichia kudriavzevii. Description: Antifungal activity against Candida krusei ATCC 6258 after 24 hrs by broth microdilution assay. Format: functional. To be noted: ATCC 6258, 24 h. The essentials:
(§2)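 CLSI M27-A2 broth microdilution. Colonies from 24-h YPD agar culture suspended in 0.85% saline, set to 0.5 McFarland (OD 530 nm). Final inoculum 0.5–2.5 × 10³ CFU/ml in RPMI 1640 + 0.165 M MOPS pH 7.0. DMSO stock diluted to final 0.016–16 μg/ml. 35°C, visual read at 24 h against the drug-free well. Duplicate.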
On the technique in general: Broth dilution looks for growth in wells or tubes with falling amounts of substance.

The subject of experiment [2] is Streptococcus mutans. Description: Antibacterial activity against Streptococcus mutans ATCC 33402 assessed as inhibition of biofilm formation at >1 ug/ml in presence of 1% sucrose by crystal violet staining. The experiment is classed as functional, organism-based.
A further experiment relates to Nakaseomyces glabratus. Description: Antifungal activity against Candida glabrata ATCC 90030 after 24 hrs by broth microdilution assay. Format: functional. To be noted: ATCC 90030, 24 h. In short, it runs like this:
as §2

In experiment [3] the test system is Staphylococcus aureus. Kind of experiment: Antibacterial activity against Staphylococcus aureus ATCC 27660 after 18 to 24 hrs. Format: functional. The essentials: (§3)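 Exponential-phase overnight culture in the organism's growth medium, adjusted to 4.5 × 10⁵ CFU/ml and added to serial compound dilutions in 96-well plates; 37°C for 18 to 24 h in a humidified container. MIC = lowest concentration preventing visible turbidity. Triplicate.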

The test system of experiment [4] is Streptococcus mutans. Description: Antibacterial activity against Streptococcus mutans ATCC 33402 in presence of 50% human saliva. Format: functional.
For experiment [5], the system named is Porphyromonas gingivalis. Kind of experiment: Antibacterial activity against Porphyromonas gingivalis ATCC 53978 after 18 to 24 hrs. The experiment is classed as functional. The essentials: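 P. gingivalis maintained in cooked meat medium with glucose, hemin and vitamin K at 37°C, anaerobic. MIC run in both cooked meat medium and TSB: 4.5 × 10⁵ CFU/ml with serial dilutions, 18 to 24 h, lowest concentration without visible turbidity. Triplicate.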

For experiment [6], the system named is Streptococcus mutans. Kind of experiment: Antibacterial activity against Streptococcus mutans isolate N43 after 18 to 24 hrs. Format: functional. The essentials:
as §3

Experiment [7] has as its system Nucleic Acid. Kind of experiment: Binding affinity to double stranded DNA retardation of oligonucleotide movement by agarose gel electrophoresis. Format: nucleic-acid assay.
Experiment [8] deals with Streptococcus mutans. Kind of experiment: Antibacterial activity against Streptococcus mutans ATCC 33402 in presence of 25% human saliva. Format: functional.
In another experiment the test system is Candida parapsilosis. Kind of experiment: Antifungal activity against Candida parapsilosis ATCC 22019 after 24 hrs by broth microdilution assay. To be noted: Lodderomyces parapsilosis, ATCC 22019, 24 h. Format: functional. In short, it runs like this: as §2
The next experiment concerns Candida tropicalis. Description: Antifungal activity against Candida tropicalis ATCC 750 after 24 hrs by broth microdilution assay. The experiment is classed as functional. The settings on record: ATCC 750, 24 h. In short, it runs like this: as §2
In experiment [9] the test system is Streptococcus mutans. Kind of experiment: Antibacterial activity against Streptococcus mutans ATCC 33402 biofilms assessed as log reduction of viable bacteria at 50 ug/ml. The experiment is classed as functional. In short, it runs like this:
as §1

The test system of experiment [10] is Porphyromonas gingivalis. Description: Antibacterial activity against Porphyromonas gingivalis ATCC 53978 after 24 to 48 hrs. Format: functional. The essentials: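 P. gingivalis MBC, anaerobic, from MIC plates run in cooked meat medium and TSB: the MIC well and one dilution above and below plated; lowest concentration with no visible agar growth after 24 to 48 h.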

In the next experiment the test system is Candida dubliniensis. Kind of experiment: Antifungal activity against Candida dubliniensis NCPF3949 after 24 hrs by broth microdilution assay. Format: functional. The settings on record: NCPF3949, 24 h. In short, it runs like this: as §2
Experiment [11] deals with Candida albicans. Description: Antifungal activity against Candida albicans M70 after 24 hrs by broth microdilution assay. The settings on record: M70, 24 h. Format: functional. The essentials:
as §2

In experiment [12] the test system is Streptococcus mutans. Description: Antibacterial activity against Streptococcus mutans isolate N32 after 18 to 24 hrs. Format: functional. The essentials: as §3
Experiment [13] concerns Actinomyces viscosus. Description: Antibacterial activity against Actinomyces viscosus after 24 to 48 hrs. Format: functional. In short, it runs like this: (§4)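 MBC: wells at the MIC plus one dilution above and below plated on agar; after 24 to 48 h growth, MBC = lowest concentration giving no visible growth on the agar surface.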
The test system of experiment [14] is Streptococcus mutans. Description: Antibacterial activity against Streptococcus mutans ATCC 33402 in presence of 10% human saliva. The experiment is classed as functional.
The test system of experiment [15] is Nucleic Acid. Description: Binding affinity to single stranded GC-rich oligonucleotide assessed as retardation of oligonucleotide movement by agarose gel electrophoresis. The experiment is classed as nucleic-acid assay.
For experiment [16], the system named is Streptococcus mutans. Kind of experiment: Antibacterial activity against Streptococcus mutans ATCC 33402 biofilms assessed as bacterial dead cells at 50 ug/ml after 24 hrs by fluorescence confocal microscopy. The experiment is classed as functional, organism-based. In short, it runs like this: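 2-day sucrose biofilms treated 24 h with 0 or 50 μg/ml, washed three times with PBS, stained 15 min in the dark with LIVE/DEAD dye diluted 1:1,000, washed once. Imaged by confocal laser scanning microscopy at 488 and 543 nm, side and top views.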

Experiment [17] has as its system Candida albicans. Description: Antifungal activity against Candida albicans 44 after 24 hrs by broth microdilution assay. Format: functional. The settings on record: Candida albicans, 44, 24 h. The essentials:
as §2

The test system of experiment [18] is Staphylococcus aureus. Kind of experiment: Antibacterial activity against Staphylococcus aureus ATCC 27660 after 24 to 48 hrs. Format: functional. The essentials: as §4
For experiment [19], the system named is Streptococcus mutans. Kind of experiment: Antibacterial activity against Streptococcus mutans ATCC 33402 biofilms assessed as inhibition of adherent biomass growth at >2.5 ug/ml in presence of 1% sucrose by crystal violet staining. The experiment is classed as functional, organism-based. In short, it runs like this: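 1 × 10⁵ CFU seeded in 96-well plates in BHI + 1% sucrose to form a biofilm, then exposed to increasing concentrations. After PBS washes to remove planktonic cells, methanol fixation and crystal violet staining, absorbance read at 595 nm. Reported as change from day-2 cultures before compound addition. Triplicate; SD.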

In experiment [20] the test system is RAW264.7. Kind of experiment: Inhibition of Pseudomonas aeruginosa LPS-induced TNFalpha production in mouse RAW264.7 cells at 9.5 nM after 6 hrs by ELISA. Format: functional, cell-based. In short, it runs like this: (§5)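 RAW 264.7 macrophages plated overnight at 1 × 10⁶ cells/well, then stimulated with 100 ng/ml LPS together with test agent for 6 h at 37°C. TNF-α in the medium measured by mouse TNF-α ELISA. Triplicate; SE; t test.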
(In general: ELISA stands for enzyme-linked immunosorbent assay.)

For experiment [21], the system named is Aggregatibacter actinomycetemcomitans. Description: Antibacterial activity against Actinobacillus actinomycetemcommitans CU1000 after 24 to 48 hrs. Format: functional. The essentials:
as §4

Experiment [22] deals with Streptococcus mutans. Kind of experiment: Antibacterial activity against Streptococcus mutans ATCC 33402 after 18 to 24 hrs. The experiment is classed as functional. In short, it runs like this:
as §3

Experiment [23] deals with Streptococcus mutans. Description: Antibacterial activity against Streptococcus mutans isolate N43 after 24 to 48 hrs. Format: functional. In short, it runs like this: as §4
Experiment [24] relates to Streptococcus mutans. Description: Antibacterial activity against Streptococcus mutans ATCC 33402 after 24 to 48 hrs. The experiment is classed as functional. In short, it runs like this:
as §4

In experiment [25] the test system is Candida albicans. Kind of experiment: Antifungal activity against Candida albicans ATCC 90028 after 24 hrs by broth microdilution assay. To be noted: ATCC 90028, 24 h. The experiment is classed as functional. In short, it runs like this:
as §2

Experiment [26] concerns Streptococcus mutans. Description: Antibacterial activity against Streptococcus mutans ATCC 33402 assessed as log cell killing at 10 times MIC within 1 minute by time kill study. Format: functional.
The test system of experiment [27] is Streptococcus mutans. Kind of experiment: Antibacterial activity against Streptococcus mutans ATCC 33402 assessed as log cell killing at MIC after 1 hr by time kill study. Format: functional, organism-based.
For experiment [28], the system named is Streptococcus mutans. Description: Antibacterial activity against Streptococcus mutans ATCC 33402 in presence of 30 nM single stranded DNA. The experiment is classed as functional, organism-based.
In experiment [29] the test system is Streptococcus mutans. Kind of experiment: Antibacterial activity against Streptococcus mutans isolate N32 after 24 to 48 hrs. The experiment is classed as functional. The essentials: as §4
In experiment [30] the test system is Nucleic Acid. Kind of experiment: Binding affinity to single stranded AT-rich oligonucleotide assessed as retardation of oligonucleotide movement by agarose gel electrophoresis. Format: nucleic-acid assay.
Experiment [31] has as its system Aggregatibacter actinomycetemcomitans. Kind of experiment: Antibacterial activity against Actinobacillus actinomycetemcommitans CU1000 after 18 to 24 hrs. The experiment is classed as functional. In short, it runs like this:
as §3

Experiment [32] relates to Actinomyces viscosus. Description: Antibacterial activity against Actinomyces viscosus after 18 to 24 hrs. Format: functional. In short, it runs like this: as §3
In experiment [33] the test system is RAW264.7. Description: Inhibition of Pseudomonas aeruginosa LPS-induced TNFalpha production in mouse RAW264.7 cells at 7 nM after 6 hrs by ELISA. The experiment is classed as functional, cell-based. The essentials:
as §5

For the molecule `CN(C)[C@@H]1C(O)=C(C(N)=O)C(=O)[C@@]2(O)C(O)=C3C(=O)c4c(O)cccc4[C@@](C)(O)[C@H]3C[C@@H]12`, in the experiment with Streptococcus mutans [1], the outcome was Active.
Consider `NCCc1cc(Br)cc(C#Cc2cccc(C#Cc3cc(Br)cc(CCN)c3)c2)c1`, for which the MFC in the experiment with Pichia kudriavzevii was 2 µg/mL (≈ 3.83 µM); against Nakaseomyces glabratus, 2 µg/mL (≈ 3.83 µM); in the experiment on Candida parapsilosis, 2 µg/mL (≈ 3.83 µM); against Candida tropicalis, 2 µg/mL (≈ 3.83 µM); against Candida dubliniensis, 2 µg/mL (≈ 3.83 µM); with Candida albicans [11], 1 µg/mL (≈ 1.91 µM). Also, the MFC against Candida albicans [17] is 1 µg/mL (≈ 1.91 µM); against Candida albicans [25] it was 2 µg/mL (≈ 3.83 µM). For the same molecule, the MIC in the experiment on Pichia kudriavzevii was 1 µg/mL (≈ 1.91 µM); in the experiment with Nakaseomyces glabratus, 1 µg/mL (≈ 1.91 µM); in the experiment on Staphylococcus aureus [3] it was 0.25 µg/mL (≈ 0.479 µM); with Streptococcus mutans [4], 0.5 µg/mL; in the experiment on Porphyromonas gingivalis [5], 2.5 µg/mL (≈ 4.79 µM); against Streptococcus mutans [6], 0.5 µg/mL (≈ 0.957 µM). Also, the MIC was 1 µg/mL in the experiment on Streptococcus mutans [8]; 1 µg/mL (≈ 1.91 µM) against Candida parapsilosis; 1 µg/mL (≈ 1.91 µM) against Candida tropicalis; 1 µg/mL (≈ 1.91 µM) against Candida dubliniensis; 0.5 µg/mL (≈ 0.957 µM) against Candida albicans [11]; 0.5 µg/mL (≈ 0.957 µM) with Streptococcus mutans [12]. The MIC in the experiment on Streptococcus mutans [14] worked out at 1 µg/mL; against Candida albicans [17], 0.5 µg/mL (≈ 0.957 µM); with Streptococcus mutans [22], 0.5 µg/mL (≈ 0.957 µM); in the experiment with Candida albicans [25], 1 µg/mL (≈ 1.91 µM); in [31], 0.4 µg/mL (≈ 0.766 µM); in the experiment on Actinomyces viscosus [32], 0.8 µg/mL (≈ 1.53 µM). Also, the outcome with Streptococcus mutans [2], in the experiment on Nucleic Acid [7], in the experiment with Nucleic Acid [15], in the experiment on Streptococcus mutans [16], in the experiment with Streptococcus mutans [19] and with RAW264.7 [20] was Active. Further, the outcome in the experiment on Streptococcus mutans [27], in the experiment on Streptococcus mutans [28] and in the experiment with Nucleic Acid [30] was Active. Further, the Activity in the experiment with Streptococcus mutans [9] was 3; in the experiment on Streptococcus mutans [26], over 2. Also, the MBC in the experiment on Porphyromonas gingivalis [10] came out at 2.5 µg/mL (≈ 4.79 µM); against Actinomyces viscosus [13] it was 1.5 µg/mL (≈ 2.87 µM); in the experiment on Staphylococcus aureus [18] it was 0.8 µg/mL (≈ 1.53 µM); in experiment [21], 1.5 µg/mL (≈ 2.87 µM); in the experiment with Streptococcus mutans [23], 1.25 µg/mL (≈ 2.39 µM); against Streptococcus mutans [24] it was 1.25 µg/mL (≈ 2.39 µM). In the experiment with Streptococcus mutans [29], this molecule returned an MBC of 1.25 µg/mL (≈ 2.39 µM).
For the molecule POLYMYXIN B, the outcome with RAW264.7 [33] was Active.
